Measurements: ChEMBL document CHEMBL1139482, “Synthesis and evaluation of quindoline derivatives as G-quadruplex inducing and stabilizing ligands and potential inhibitors of telomerase” (J Med Chem, 2005)
Active and inactive are the calls of the source. The calls are words filed in the database; no cut-off is given here.

Experiments:
[1] = Inhibition of telomerase by TRAP assay; parameters: species or system Homo sapiens
How it was run: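 Cell-free modified TRAP using A2780 ovarian carcinoma extract, 0.04 μg protein. TS primer extended in TRAP buffer pH 8.3 with 68 mM KCl, 1.5 mM MgCl2, 50 μM dNTPs and [32P]dCTP, agent up to 50 μM final, 20 min at 25 °C. Then 31 PCR cycles; products read by denaturing gel phosphorimaging or filter scintillation counting.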

[2] = species: Homo sapiens; experiment: Induction of G-quadruplex in G-rich human telomere 21 DNA assessed as circular dichroism spectral change at 50 uM
How it was run: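 Telo21 at 5 μM strand in 10 mM Tris-HCl pH 7.4, no metal ions, compound at 50 μM. Annealed at 90 °C, cooled slowly, held at 4 °C for several hours. CD recorded 320–200 nm, 16 scans at 100 nm/min, 1 nm bandwidth, buffer baseline subtracted.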

[3] = Dissociation constant, pKa of the compound; type: physicochemical
How it was run: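 UV titration across pH. Molar extinction coefficient read at the two wavelengths where ε changes most between acidic and basic solution, then plotted against pH. pKa taken as the pH midway between the horizontal sections of the curve.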

[4] = species: Homo sapiens; experiment: Induction of G-quadruplex in G-rich human telomere 21 DNA in presence of 100 mM K+ ions by EMSA
How it was run: (§1)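 Native-gel shift of 20 μM telo21 in 10 mM Tris-HCl pH 7.4, with or without 100 mM KCl, heated 95 °C for 10 min then cooled. Compound titrated in at increasing concentrations and incubated 4–8 h at room temperature. Run on native 15% PAGE in TBE for 2 h, silver-stained; G-quadruplex and single-strand bands scored.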

[5] = species: Homo sapiens; experiment: Induction of G-quadruplex in G-rich human telomere 21 DNA by EMSA; how it was run: as §1
[6] = species: Homo sapiens; experiment: Destruction of parallel G-quadruplexes in mixed G-quadruplex human telomere 21 DNA in presence of 0.1 M potassium

IC50 [1] [µM] | Activity [2] | pKa [3] | Activity [4] | Activity [5] | Activity [6] | Compound
1.12 | Active | 8.3 |  |  |  | CN(C)CCNc1c2ccccc2nc2c1[nH]c1ccccc12
8.12 | Active | 8.2 |  |  |  | OCCCNc1c2ccccc2nc2c1oc1ccccc12
7.11 | Active | 8.2 |  |  |  | CN(C)CCNc1c2ccccc2nc2c1oc1ccccc12
4.38 | Active | 8.2 |  |  |  | c1ccc2c(NCCN3CCOCC3)c3oc4ccccc4c3nc2c1
2.35 | Active | 8.3 |  |  |  | OCCNc1c2ccccc2nc2c1[nH]c1ccccc12
0.55 | Active | 8.4 | Active | Active | Active | c1ccc2c(NCCN3CCOCC3)c3[nH]c4ccccc4c3nc2c1
12.3 | Active | 8.2 |  |  |  | OCCNc1c2ccccc2nc2c1oc1ccccc12
1.55 | Active | 8.3 |  |  |  | OCCCNc1c2ccccc2nc2c1[nH]c1ccccc12
3.29 | Active | 8.3 |  |  |  | CN(C)CCCNc1c2ccccc2nc2c1oc1ccccc12

Compound | IC50 [1] [µM] | Activity [2] | pKa [3] | Activity [4] | Activity [5] | Activity [6]
CN(C)CCCNc1c2ccccc2nc2c1[nH]c1ccccc12 | 0.44 | Active | 8.4 |  |  | 
c1ccc2nc3c(cc2c1)[nH]c1ccccc13 [QUINDOLINE] | > 138 |  | 4.2 |  |  | 
